Sampled rows, rich in hits. Any-hit rate of the full collection: about 3%.
SENP7 inh: SENP7 protease inhibitors, primary screen, biochemical, luminescence, uHTS. Sentrin-specific protease 7 (Homo sapiens), Q9BQF6. 1.5% of 330,000 active. recombinant SENP7, Z-RLRGG-aminoluciferin luminescence, 40 min. inhibition, % at 5 µM;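 active = inhibition above about 50% at the single test dose, limit read from the data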;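 also: plate controls were DMSO with enzyme for no effect and no enzyme buffer wells for full effect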
Apaf1 inhib: inhibitors of human Apaf-1 apoptosome, primary screen, biochemical, DEVD-Rh110 fluorescence, uHTS; Apoptotic protease-activating factor 1 (Homo sapiens), O14727; reconstituted apoptosome caspase-3 activity; inhibition, % at 20 µM; 0.71% of 330,000 active; AID 489030, 2010; active = inhibition of at least 40% at 20 µM;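 also: plate controls were DMSO wells for no effect and DEVD-CHO caspase inhibitor wells for full effect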
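Material: reconstituted apoptosome with Apaf-1, cytochrome c, caspase-9, procaspase-3, dATP. Technique: Rh110 fluorescence intensity. Buffer or medium: pH 7.5 Hepes buffer with CHAPS, BSA, DTT. Times: 30 min plus 50 min, RT.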
SENP6 block: SENP6 protease inhibitors, primary screen, biochemical, luminescence, uHTS | Sentrin-specific protease 6 (Homo sapiens), Q9GZR1 | Recombinant SENP6 catalytic domain, aminoluciferin luminescence | inhibition, % at 10 µM | 1.8% of 330,000 active;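 active = inhibition above about 50% at the single tested dose, limit read from the data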;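 also: plate controls were DMSO wells with enzyme for no effect and DMSO wells lacking enzyme for full effect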
Target sequence (Q9GZR1 628-1112 limits assumed): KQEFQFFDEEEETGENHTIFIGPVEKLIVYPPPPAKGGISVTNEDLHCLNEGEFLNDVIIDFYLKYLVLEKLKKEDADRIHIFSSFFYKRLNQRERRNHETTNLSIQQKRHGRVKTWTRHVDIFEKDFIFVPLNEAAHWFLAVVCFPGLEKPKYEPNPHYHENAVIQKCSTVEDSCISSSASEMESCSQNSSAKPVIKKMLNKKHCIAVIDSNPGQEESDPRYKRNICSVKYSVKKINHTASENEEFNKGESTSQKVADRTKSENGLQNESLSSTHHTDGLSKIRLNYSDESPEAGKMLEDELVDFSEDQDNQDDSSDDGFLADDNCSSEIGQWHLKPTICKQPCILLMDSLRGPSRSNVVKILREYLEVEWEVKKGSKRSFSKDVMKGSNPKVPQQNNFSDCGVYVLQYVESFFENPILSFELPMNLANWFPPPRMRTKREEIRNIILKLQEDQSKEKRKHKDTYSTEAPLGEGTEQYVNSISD
UBC13 inh: UBC13 polyubiquitin chain formation inhibitors, primary screen, biochemical, TR-FRET, uHTS; AID 485273, 2010; inhibition, % at 20 µM; 0.47% of 330,000 active; Ubiquitin-conjugating enzyme E2 N (Homo sapiens), P61088; in the data active = inhibition above about 45%, passing the limit was not always enough
SENP8 block-1: human SENP8 protease inhibitors, primary screen, biochemical, fluorescence, Nedd8 protein substrate, uHTS; Sentrin-specific protease 8 (Homo sapiens), Q96LD8; recombinant SENP8; inhibition, % at 20 µM; 0.64% of 360,000 active; AID 602440, 2012; in the data active = inhibition mostly above about 40%, no sharp cut-off; inactive = mostly below about 27%
SENP8 block-2: SENP8 protease inhibitors, primary screen, biochemical, luminescence. 1.2% of 330,000 active. inhibition, % at 10 µM. purified SENP8, Z-RLRGG-aminoluciferin cleavage. Sentrin-specific protease 8 (Homo sapiens), Q96LD8. AID 2540, 2010; in the data active = inhibition above about 50%
SENP8 confirm: SENP8 protease inhibitors, retest, confirmation, biochemical, luminescence, single concentration. shares compounds with SENP7 inh. Recombinant SENP8, Z-RLRGG-aminoluciferin luminescence, 60 min. inhibition, % at 12.5 µM. 40% of 6,200 active. AID 488912, 2010;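 active = mean inhibition across replicates above about 50%, limit read from the data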
SENP6 confirm: SENP6 protease inhibitors, confirmation, biochemical, luminescence, single concentration | 58% of 6,200 active | AID 488915, 2010 | inhibition, % at 12.5 µM | recombinant SENP6, Z-RLRGG-aminoluciferin luminescence | shares compounds with SENP7 inh
SENP7 conf: SENP7 protease inhibitors, retest, confirmation, biochemical, luminescence, single concentration. shares compounds with SENP7 inh. recombinant SENP7, Z-RLRGG-aminoluciferin luminescence, 40 min. inhibition, % at 12.5 µM. 69% of 6,200 active. AID 488917, 2010
Casp3 SENP sel: caspase-3 protease inhibitors, confirmation, selectivity assay for SENP inhibitor project, biochemical, single concentration | shares compounds with SENP7 inh | purified caspase-3, Z-DEVD-aminoluciferin luminescence, 60 min | inhibition, % at 12.5 µM | 60% of 6,200 active;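 active = mean inhibition above about 50%, limit read from the data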;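 also: plate controls were enzyme with DMSO for no effect and wells without caspase-3 for full effect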
Target sequence (P42574 28-227 limits assumed): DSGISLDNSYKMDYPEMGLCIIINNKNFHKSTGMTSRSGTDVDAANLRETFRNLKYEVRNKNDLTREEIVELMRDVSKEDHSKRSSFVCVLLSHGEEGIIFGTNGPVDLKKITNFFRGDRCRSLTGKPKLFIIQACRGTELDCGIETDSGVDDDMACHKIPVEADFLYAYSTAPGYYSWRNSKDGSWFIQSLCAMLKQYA
Luc interf: luminescence interference (SENP counter-screen); shares compounds with SENP7 inh; Pre-incubated SENP8/Z-RLRGG-aminoluciferin, luciferase luminescence interference; inhibition, % at 12.5 µM; 39% of 6,200 active;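 active = mean inhibition above about 50% when retested at one dose, limit read from the data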;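 also: plate controls were DMSO wells with completed reaction for no effect and substrate without enzyme for full effect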
* = called active by the depositor; ? = inconclusive; nt = no result given.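 The calls were made as follows, unless noted: active = mean inhibition above about 50% in the one-dose retest (limit read from the data); inactive = the rest.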

SMILES	SENP7 inh	Apaf1 inhib	SENP6 block	UBC13 inh	SENP8 block-1	SENP8 block-2	SENP8 confirm	SENP6 confirm	SENP7 conf	Casp3 SENP sel	Luc interf
O=C(Nc1ccc2ccccc2c1)c1ccc(Cl)cc1	50.9*	-4.4	41.0	2.2	9.0	-2.5	-8.2	15.2	32.9	67.2*	12.9
COc1ccc(Cl)cc1Nc1nnc(-c2ccncc2)s1	95.0*	11.7	75.6*	-1.6	-291.9	50.8*	-14.0	8.9	-4.0	1.3	-6.3
O=C(CCN1C(=O)/C(=C/c2ccccc2Cl)SC1=S)NN1CCOCC1	51.7*	16.1	37.1	32.6	14.4	45.3	7.7	7.6	8.0	16.1	3.5
CCn1c(SCC(=O)N/N=C/c2ccccc2OCC(=O)O)nnc1-c1ccccc1	-3.5	-8.9	69.9*	7.0	nt	1.4	-3.0	-0.1	-2.6	5.8	7.0
N/C(=N\OC(=O)C1CCCCC1)c1cccc(Br)c1	48.4	-3.7	69.2*	10.5	11.2	27.2	45.4	46.1	79.6*	68.8*	51.4*
c1ccc(-c2csc(Nc3ccccn3)n2)cc1	97.6*	23.0	95.5*	-6.7	21.4	93.6*	-11.2	95.7*	101.5*	81.8*	79.0*
Cc1ccccc1-c1cc2nc(NCCN3CCNC3=O)n(C)c(=O)c2s1	nt	nt	nt	nt	-44.0	nt	nt	nt	nt	nt	nt
Clc1ccccc1CONc1ncnc2nonc12	35.7	-11.0	61.7*	-6.6	20.8	33.8	38.7	32.6	71.3*	53.4*	60.9*
CCOc1ccc(NC(=O)c2nccnc2CO)cc1	47.5	-12.2	52.7*	8.2	-11.9	14.4	37.6	34.8	74.1*	82.4*	55.3*
O=C(/C=C/c1cccc(Br)c1)c1ccc2c(c1)OCO2	-32.8	20.7	76.1*	-0.4	3.1	34.3	4.2	4.8	-13.3	-12.7	9.5
O=C(NCCCl)c1ccc(OCc2ccccc2)cc1Cl	10.7	2.6	14.2	-0.3	14.8	-4.5	nt	nt	nt	nt	nt
Cc1cc(Br)cc(C=Nc2ccc(N3CCOCC3)cc2)c1O	72.7*	5.5	29.2	-4.8	37.2	-6.5	11.6	12.3	-0.6	28.7	2.9
CCOc1cc(-c2ccccc2)nc2c1CN(S(=O)(=O)c1ccc(C)cc1)C(c1cccc(Cl)c1)C2 (stereo not given)	nt	nt	nt	nt	11.2	nt	nt	nt	nt	nt	nt
Brc1c(-c2ccccc2)nc2n1Cc1ccccc1-2	47.2	19.8	74.9*	-4.1	18.0	51.0*	6.5	65.3*	72.1*	42.3	15.9
Cc1csc2nc(CSc3ccc(Cl)cc3)cn12	53.4*	5.0	79.7*	12.2	11.2	46.0	77.5*	76.7*	91.7*	67.3*	72.1*
N/C(=N\OC(=O)c1ccoc1)c1ccc(Br)cc1	90.8*	2.6	92.7*	0.5	3.6	84.1*	75.6*	71.4*	94.1*	74.8*	70.4*
O=C(C(=O)N1CCN(C(=O)OCc2ccccc2)CC1)c1cccnc1	nt	nt	nt	nt	22.1	nt	nt	nt	nt	nt	nt
Cc1cccc(-c2cnc(C(O)Cc3ccccc3)[nH]2)c1 (stereo not given)	nt	nt	nt	nt	-18.1	nt	nt	nt	nt	nt	nt
O=C(Nc1ccc(COc2ccccc2)cc1)c1cccc([N+](=O)[O-])c1	62.5*	-3.1	9.3	-17.7	16.1	-4.4	-1.2	0.3	1.8	5.5	5.3
Cc1cccc(-c2cccc3nccn23)c1	nt	nt	nt	nt	-483.9	nt	nt	nt	nt	nt	nt
O=C(O)c1cc(N=Nc2c(O)[nH]c3ccc([N+](=O)[O-])cc23)ccc1Cl	49.4	6.3	54.2*	-25.8	30.5	64.8*	44.3	25.4	20.8	27.8	37.8
Cc1c(C(=O)Nc2nc3ccccc3[nH]2)oc2ccccc12	56.5*	2.2	69.5*	1.2	-156.0	37.6	-26.9	60.0*	89.3*	65.2*	6.6
Cn1c(=O)c(C(=O)Nc2ccccc2S(N)(=O)=O)c(O)c2ccccc21	-3.2	-1.2	-8.9	?	-57.2	-0.3	nt	nt	nt	nt	nt
CCOc1ccccc1N1CC(C(=O)Nc2cc(S(=O)(=O)N3CCOCC3)ccc2OC(C)C)CC1=O (stereo not given)	nt	nt	nt	nt	-4.8	nt	nt	nt	nt	nt	nt
CC(C)c1c(C(=O)Nc2ccccc2)c(-c2ccccc2)c(-c2ccc(F)cc2)n1CC[C@@H](O)C[C@@H](O)CC(=O)O	nt	nt	nt	nt	5.1	nt	nt	nt	nt	nt	nt
SMILES	SENP7 inh	Apaf1 inhib	SENP6 block	UBC13 inh	SENP8 block-1	SENP8 block-2	SENP8 confirm	SENP6 confirm	SENP7 conf	Casp3 SENP sel	Luc interf
CC(=O)N(C)c1ccc(N2CCOCC2)c2c1C(=O)c1ccccc1C2=O	-0.4	-17.8	-4.7	-69.1	32.2	1.7	nt	nt	nt	nt	nt
Cc1ccc(NC(=O)c2ccccc2)cc1	50.2*	1.2	-4.8	2.0	14.1	12.2	41.7	42.1	77.5*	72.0*	53.7*
COc1ccc(OC)c(C2CC(=O)N3CN(c4ccc(C)c(Cl)c4)CSC3=C2C#N)c1 (stereo not given)	11.2	14.7	3.7	-5.2	6.4	7.5	nt	nt	nt	nt	nt
Oc1ccccc1-c1cc(-c2ccccc2Cl)[nH]n1	94.6*	-0.8	93.5*	13.5	6.2	95.5*	98.0*	98.8*	102.3*	85.0*	94.6*
O=C(Nc1nc2c(F)cc(F)cc2s1)c1ccc([N+](=O)[O-])o1	32.4	13.3	72.6*	-20.5	5.7	69.3*	-23.9	-12.9	-2.9	-4.7	-2.8
O=S(=O)(Nc1ccc(-c2nc3cccnc3s2)cc1)c1ccc(Cl)s1	4.0	0.6	58.1*	-11.9	-411.5	33.8	35.9	33.5	54.3*	27.9	22.8
CCCn1c2ccc(F)cc2c2nnc(SCCN3CCCCC3)nc21	-2.8	6.4	5.1	-14.0	15.7	-1.4	nt	nt	nt	nt	nt
CN(C)CCCNC(=O)/C(=C\c1ccc(-c2cccc([N+](=O)[O-])c2)o1)NC(=O)c1ccccc1	18.4	12.8	11.0	29.2	24.8	4.9	nt	nt	nt	nt	nt

Compound activity (PubChem)
